Experimental findings from ChEMBL document CHEMBL1122595, “Stereochemical considerations and the antiinflammatory activity of 6-amino-6,7,8,9-tetrahydro-5H-benzocyclohepten-5-ols and related derivatives” (1984) are described below.

For test [1], the species on record is Rattus norvegicus. Put plainly: The relative potency was evaluated by considering the potency of indomethacin as 1. The class given is functional. In a few lines:
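Rat reverse passive Arthus paw oedema (oral gavage in methylcellulose 1 h before iv BSA, subplantar anti-BSA 1 h later, plethysmograph change over 2 h); three to five dose points; ED50 and potency relative to indomethacin standard derived by linear regression.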

Test [2] concerns Rattus norvegicus. The test is described as follows: Antiinflammatory activity in rats by using reverse passive Arthus reaction (RPAR) assay at dose level of 50 mg/Kg by peroral administration. It is filed as functional. The method, boiled down: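 Rats fasted 24 h before and during study, water ad libitum; groups of at least six dosed by gavage in methylcellulose 1 h before iv (penile vein) BSA 1 mg sensitization under light ether; 1 h later subplantar anti-BSA 0.1 mg in right hind paw. Paw volume by mercury plethysmograph immediately and 2 h postchallenge; percent inhibition vs MC controls, ANOVA (Duncan, Dunnett).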

`Cl.NC1CCCc2cc(F)ccc2C1O` (stereo unspecified) gave a Relative potency in test [1] of 0.18. The Inhibitory response in test [2] is 100%.

`NC1CCCc2cc(Cl)ccc2C1O` (stereo unspecified) gave a Relative potency in test [1] of 0.08. This compound also yielded an Inhibitory response in test [2] of 94%.

`CC(C)Oc1ccc2c(c1)C(O)C(N)CCC2` (stereo in doubt; 4m) displayed a Relative potency in test [1] of 0.18. Besides, the Inhibitory response in test [2] came out at 77%.

In test [2], `O=C1NC2CCCc3ccc(F)cc3C2O1` (stereo in doubt; 19j) returned an Inhibitory response of 19%.

For `CSc1ccc2c(c1)CCCC(N)C2O` (stereo unspecified), the Relative potency in test [1] turned out to be 0.04. The Inhibitory response in test [2] amounted to 84%.

`O=C1NC2CCCc3ccccc3C2O1` (stereo in doubt; 19a) had an Inhibitory response in test [2] of 77%.

In test [2], `NC1CCCc2ccc(SCc3ccccc3)cc2C1O` (stereo in doubt; 4w) yielded an Inhibitory response of 31%.

For `NC1CCCc2ccc(Cl)cc2C1O` (stereo in doubt; 4aa), the Inhibitory response in test [2] is 44%.

As to `COc1cc2c(cc1[S+](C)[O-])C(O)C(N)CCC2` (stereo in doubt; 4ii), in test [2], the Inhibitory response is 0%.

Take `CC(C)(C)C(=O)OCOc1ccc2c(c1)C(O)C(N)CCC2` (stereo in doubt; 4r): the Inhibitory response in test [2] was 3%.

As to `O=C1NC2CCCc3ccc(Cl)cc3C2O1` (stereo in doubt; 20h), in test [2], the Inhibitory response was 29%.

In test [2], `O=C1NC2CCCc3ccc(Cl)cc3C2O1` (stereo in doubt; 19i) yielded an Inhibitory response of 9%.

In test [2], `COc1cc2c(cc1OC)C(O)C(N)CCCC2.Cl` (stereo unspecified) gave an Inhibitory response of 0%.

Compound `O=C1NC2CCCc3ccc(F)cc3C2O1` (stereo in doubt; 20i) displayed a Relative potency in test [1] of 0.03. Also, the Inhibitory response in test [2] is given as 78%.

As to `CC(C)c1ccc2c(c1)C1OC(=O)NC1CCC2` (stereo in doubt; 20g), the Inhibitory response in test [2] was found to be 37%.

With `COc1ccc2c(c1)C1OC(=O)NC1CCC2` (stereo in doubt; 19g), in test [2], the Inhibitory response is listed as 20%.

`Cl.N[C@@H]1CCCc2cccnc2[C@@H]1O`: the Inhibitory response in test [2] turned out to be 36%.

Regarding `COc1ccc2c(c1)C(O)C(N)CCC2` (stereo in doubt; 4i), the Relative potency in test [1] is recorded as 0.75. In test [2], the Inhibitory response was found to be 98%.

In the case of `COc1ccc2c(c1)C(O)C(N)CCC2` (stereo in doubt; 4j), in test [1], the Relative potency stood at 0.02. For the same compound, in test [2], the Inhibitory response was 13%.

With `NC[C@H]1c2ccccc2CCC[C@H]1O`, the Inhibitory response in test [2] came out at 8%.

`COc1ccc2c(c1)CCCC(N)C2O` (stereo unspecified) had a Relative potency in test [1] of 0.1. For the same compound, the Inhibitory response in test [2] worked out at 80%.

Compound `COc1cc2c(cc1SC)C(O)C(N)CCC2` (stereo in doubt; 4gg) showed an Inhibitory response in test [2] of 29%.

Consider `O=C1NC2CCCc3ccccc3C2O1` (stereo in doubt; 20a), for which, in test [1], the Relative potency is 0.06. For the same compound, the Inhibitory response in test [2] was 92%.

In the case of `O=C1N[C@@H]2CCCc3cccnc3[C@@H]2O1`, in test [1], the Relative potency was determined as 0.3. In addition, the Inhibitory response in test [2] is on record as 82%.

`O=C1NC2CCCc3cc(F)ccc3C2O1` (stereo in doubt; 20e) had a Relative potency in test [1] of 0.04. The same compound displayed an Inhibitory response in test [2] of 96%.

In turn, `O=C1NC2CCCc3cc(Cl)ccc3C2O1` (stereo in doubt; 19e) had an Inhibitory response in test [2] of 9%.

In test [2], `CC(C)Oc1ccc2c(c1)C(O)C(N)CCC2` (stereo in doubt; 4n) had an Inhibitory response of 4%.

For `O=C1NC2CCCc3cc(Cl)ccc3C2O1` (stereo in doubt; 20d), in test [2], the Inhibitory response is on record as 18%.

`N[C@@H]1CCCc2cccnc2[C@@H]1O`: in test [2], the Inhibitory response is 28%.

`Cc1ccc2c(c1)CCCC(N)C2O` (stereo unspecified): in test [1], the Relative potency was found to be 0.05. This compound also came in with an Inhibitory response in test [2] of 93%.

Consider `COc1ccc2c(c1)C1OC(=O)NC1CCC2` (stereo in doubt; 20f), for which the Inhibitory response in test [2] stood at 24%.

With `CC(C)Sc1ccc2c(c1)C(O)C(N)CCC2` (stereo unspecified), the Inhibitory response in test [2] is listed as 39%.

Consider `COc1cc2c(cc1[S+](C)[O-])C(O)C(N)CCC2` (stereo in doubt; 4hh), for which the Inhibitory response in test [2] stood at 8%.

`COc1cc2c(cc1OC)C(O)C(N)CCC2.Cl` (stereo in doubt; 4ee) registered a Relative potency in test [1] of 0.03. This compound registered an Inhibitory response in test [2] of 13%.

In turn, `NC1CCCc2ccc(Cl)cc2C1O` (stereo in doubt; 4z) came in with a Relative potency in test [1] of 0.34. Besides, in test [2], the Inhibitory response was determined as 94%.

With `COc1cc2c(cc1OC)C(O)C(N)CCC2.Cl` (stereo in doubt; 4dd), the Relative potency in test [1] worked out at 0.2. The same compound came in with an Inhibitory response in test [2] of 93%.

In the case of `CS(=O)(=O)c1ccc2c(c1)C(O)C(N)CCC2` (stereo unspecified), in test [2], the Inhibitory response turned out to be 5%.

As for `Cl.NC1CCCc2ccccc2C1O` (stereo in doubt; 4b), the Relative potency in test [1] is reported as 0.15. In test [2], this compound came in with an Inhibitory response of 98%.

For `Cl.NC1CCCc2ccc([N+](=O)[O-])cc2C1O` (stereo unspecified), in test [1], the Relative potency amounted to 0.25. In test [2], this compound displayed an Inhibitory response of 100%.

Regarding `CC(C)c1ccc2c(c1)C1OC(=O)NC1CCC2` (stereo in doubt; 19h), the Inhibitory response in test [2] came to 7%.

With `C[S+]([O-])c1ccc2c(c1)C(O)C(N)CCC2` (stereo unspecified), the Inhibitory response in test [2] amounted to 7%.

In test [1], `CC(C)c1ccc2c(c1)C(O)C(N)CCC2` (stereo unspecified) gave a Relative potency of 0.12. In test [2], this compound came in with an Inhibitory response of 100%.

In the case of `CSc1ccc2c(c1)C(O)C(N)CCC2` (stereo in doubt; 4k), the Relative potency in test [1] amounted to 0.56. The compound further came in with an Inhibitory response in test [2] of 90%.

As to `NC1CCCc2ccc(SCc3ccccc3)cc2C1O` (stereo in doubt; 4v), in test [2], the Inhibitory response turned out to be 99%.

In test [2], `CC(C)(C)C(=O)OCOc1ccc2c(c1)C(O)C(N)CCC2` (stereo in doubt; 4q) showed an Inhibitory response of 16%.

Regarding `Cl.NC1CCCc2ccccc2C1O` (stereo in doubt; 4a), the Inhibitory response in test [2] is listed as 93%.

In turn, `Cl.NC1CCCc2ccccc2C1O` (stereo in doubt; 4c) came in with a Relative potency in test [1] of 0.02. In test [2], the Inhibitory response was found to be 11%.

In test [1], `NC1CCCc2ccc(F)cc2C1O` (stereo unspecified) showed a Relative potency of 0.15. The same compound yielded an Inhibitory response in test [2] of 96%.

In turn, `CC(=O)Nc1ccc2c(c1)C(O)C(N)CCC2` (stereo unspecified) gave an Inhibitory response in test [2] of 18%.

For `O=C1NC2CCCc3cc(F)ccc3C2O1` (stereo in doubt; 19f), the Inhibitory response in test [2] was found to be 39%.

The compound `NC[C@@H]1c2ccccc2CCC[C@H]1O` returned an Inhibitory response in test [2] of 0%.

Consider `CSc1ccc2c(c1)C(O)C(N)CCC2` (stereo in doubt; 4l), for which, in test [1], the Relative potency worked out at 0.02. In test [2], this compound returned an Inhibitory response of 11%.

In turn, `Cl.N[C@@H]1CSCc2ccccc2[C@@H]1O` showed an Inhibitory response in test [2] of 2%.

`COc1cc2c(cc1SC)C(O)C(N)CCC2` (stereo in doubt; 4ff) registered a Relative potency in test [1] of 0.05. This compound gave an Inhibitory response in test [2] of 81%.

`COc1ccc2c(c1)CCCC1NC(=O)OC21` (stereo unspecified): in test [2], the Inhibitory response was 0%.

As for `Cc1ccc2c(c1)CCCC1NC(=O)OC21` (stereo unspecified), the Inhibitory response in test [2] was 28%.

The compound `O=C1NC2CCCc3ccccc3C2O1` (stereo in doubt; 19b) showed an Inhibitory response in test [2] of 24%.

Compound `NC[C@@H](O)c1ccccc1` returned an Inhibitory response in test [2] of 21%.
